Legend:
[1] = Cmax in rat at 20 mg/kg, po; format: ADME, organism-based; set-up: dose 20 mg/kg, route oral; conditions: in vivo
Method in brief: (§1)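 Healthy male rats (200–220 g), four per group, dosed orally at 20 mg/kg. Plasma exposure parameters derived: Cmax, Tmax, terminal half-life after oral dosing, and area under the concentration curve.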

[2] = Tmax in rat at 20 mg/kg, po; format: ADME, organism-based; set-up: dose 20 mg/kg, route oral; conditions: in vivo; method in brief: as §1
[3] = Terminal half life in rat at 20 mg/kg, po; format: ADME, organism-based; set-up: dose 20 mg/kg, route oral; conditions: in vivo, read-out: beta t1/2 (converted); method in brief: as §1
[4] = AUC (0 to t) in rat at 20 mg/kg, po; format: ADME, organism-based; set-up: dose 20 mg/kg, route oral; conditions: plasma; method in brief: as §1
[5] = species on record: Mus musculus; assay: animal or person; conditions: ICR, Blood, po, 1 h, read-out: INH
[6] = species on record: Mus musculus; assay: animal or person; conditions: ICR, Blood, po, 1 h, read-out: INH; remark: listed apart in the source

SMILES	Cmax [1] [µg/mL]	Tmax [2] [h]	half-life [3] [h]	AUC(0-t) [4] [µg·h/mL]	inhibition in vivo at 3 mg/kg [5] [%]	inhibition in vivo at 10 mg/kg [6] [%]
Cl.N[C@@H](CC(=O)N1CCn2nnc(-c3ccc(C(=O)O)cc3)c2C1)Cc1cc(F)c(F)cc1F	0.6	0.38	2.18	1.13		
Cl.N[C@@H](CC(=O)N1CCn2nnc(C(F)F)c2C1)Cc1cc(F)c(F)cc1F	0.695	1	2.27	2.52		
Cl.N[C@@H](CC(=O)N1CCn2nnc(-c3ccco3)c2C1)Cc1cc(F)c(F)cc1F	0.255	1	1.87	0.73		
Cl.NC(=O)c1nnn2c1CN(C(=O)C[C@H](N)Cc1cc(F)c(F)cc1F)CC2	0.231	0.63	2.23	0.871		
N[C@@H](CC(=O)N1CCn2nnc(-c3ccccn3)c2C1)Cc1cc(F)c(F)cc1F.O=C(O)/C=C/C(=O)O	0.484	1.38	2.67	2.51		
N[C@@H](CC(=O)N1CCn2nnc(-c3cnco3)c2C1)Cc1cc(F)c(F)cc1F.O=C(O)/C=C/C(=O)O	0.475	1.88	1.35	1.64		
N[C@@H](CC(=O)N1CCn2nnc(C(F)(F)F)c2C1)Cc1cc(F)c(F)cc1F.O=C(O)/C=C/C(=O)O	0.965	0.88	2.53	4.56	19	27

Source: ChEMBL document CHEMBL1681757, “Discovery of potent dipeptidyl peptidase IV inhibitors derived from β-aminoamides bearing substituted [1,2,3]-triazolopiperidines for the treatment of type 2 diabetes” (Bioorg Med Chem Lett, 2011)
